Here are results for ten compounds from ChEMBL document CHEMBL1157558, “Design, asymmetric synthesis, and evaluation of pseudosymmetric sulfoximine inhibitors against HIV-1 protease” (Bioorg Med Chem, 2010).

One may read the inhibition as the change of the read-out against control, counted positive when it falls. As usually defined, the IC50 is the concentration that gives 50% inhibition.

The subject of experiment [1] is Human immunodeficiency virus 1. As to the kind of experiment: Antiviral activity against HIV1 assessed as inhibition of viral infection at 10 uM by cell-based assay. The experiment is classed as functional.
For experiment [2], the target named is Protease (Human immunodeficiency virus 1) (UniProt Q9YQ12). Briefly: Inhibition of recombinant HIV1 protease at 10 uM by HPLC method. In short, it runs like this: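 Recombinant HIV-1 protease with HIV-1 Protease Substrate III in 50 mM sodium acetate pH 4.9, 200 mM NaCl, 5 mM DTT, 10% glycerol; inhibitors added from DMSO (5% v/v final). Enzyme addition starts the reaction, run 3.5 min at 37 °C, then quenched with 10% TFA. Substrate conversion is read by reverse-phase C18 HPLC (5–50% acetonitrile, 0.1% TFA), against inhibitor-free 5% DMSO baseline.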

In experiment [3] the test system is Human immunodeficiency virus 1. As to the kind of experiment: Antiviral activity against HIV1 assessed as inhibition of viral infection by cell-based assay. The experiment is classed as functional, organism-based.

Chain of Protease (Human immunodeficiency virus 1) (Q9YQ12 as listed by the source): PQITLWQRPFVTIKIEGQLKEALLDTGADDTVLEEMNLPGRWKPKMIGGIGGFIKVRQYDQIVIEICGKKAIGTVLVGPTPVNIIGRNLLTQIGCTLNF

In the case of `O=C(N[C@@H](CO)c1ccccc1)[C@@H](CSC[C@@H](Cc1ccccc1)C(=O)N[C@@H](CO)c1ccccc1)Cc1ccccc1`, in experiment [1], the inhibition at 10 µM came out at 15.4%. Also, the inhibition in experiment [2] was 51%.

Turning to `N=[S+]([O-])(C[C@H](Cc1ccccc1)C(=O)N[C@@H](CO)c1ccccc1)C[C@H](Cc1ccccc1)C(=O)N[C@@H](CO)c1ccccc1`, the inhibition at 10 µM in experiment [1] was 0%. In addition, in experiment [2], the inhibition turned out to be 87%.

`O=C(N[C@H](CO)c1ccccc1)[C@@H](Cc1ccccc1)C[S+]([O-])C[C@H](Cc1ccccc1)C(=O)N[C@H](CO)c1ccccc1`: in experiment [1], the inhibition at 10 µM came to 2.5%. For the same compound, the inhibition in experiment [2] stood at 50%.

Consider `CNC(=O)[C@H](NC(=O)[C@@H](Cc1ccccc1)C[S+](=N)([O-])C[C@H](Cc1ccccc1)C(=O)N[C@@H](C(=O)NC)C(C)C)C(C)C`, for which, in experiment [1], the inhibition at 10 µM is 5.5%. Also, in experiment [2], the inhibition is 99%.

Turning to `O=C(N[C@@H](CO)c1ccccc1)[C@@H](Cc1ccccc1)C[S+]([O-])C[C@H](Cc1ccccc1)C(=O)N[C@@H](CO)c1ccccc1`, the inhibition at 10 µM in experiment [1] was determined as 0%. Further, the inhibition in experiment [2] was 47%.

`CNC(=O)[C@H](NC(=O)[C@@H](Cc1ccccc1)C[S+]([O-])C[C@H](Cc1ccccc1)C(=O)N[C@@H](C(=O)NC)C(C)C)C(C)C`: in experiment [1], the inhibition at 10 µM was 2.1%. For the same compound, in experiment [2], the inhibition was found to be 90%.

Turning to `CNC(=O)[C@@H](NC(=O)[C@@H](CSC[C@@H](Cc1ccccc1)C(=O)N[C@H](C(=O)NC)C(C)C)Cc1ccccc1)C(C)C`, the inhibition at 10 µM in experiment [1] amounted to 12.6%. Moreover, the inhibition in experiment [2] was 87%.

With `CN=[S+]([O-])(C[C@H](Cc1ccccc1)C(=O)N[C@@H]1c2ccccc2C[C@@H]1O)C[C@H](Cc1ccccc1)C(=O)N[C@@H]1c2ccccc2C[C@@H]1O`, the concentration for half-maximal inhibition (IC50) in experiment [3] is more than 10 µM.

Turning to `O=C(N[C@H](CO)c1ccccc1)[C@@H](CSC[C@@H](Cc1ccccc1)C(=O)N[C@H](CO)c1ccccc1)Cc1ccccc1`, the inhibition at 10 µM in experiment [1] came to 1.4%. For the same compound, the inhibition in experiment [2] was 41%.

For the compound `N=[S+]([O-])(C[C@H](Cc1ccccc1)C(=O)N[C@H](CO)c1ccccc1)C[C@H](Cc1ccccc1)C(=O)N[C@H](CO)c1ccccc1`, the inhibition at 10 µM in experiment [1] amounted to 0%. Besides, in experiment [2], the inhibition came out at 54%.
